This note sets out measurements from the EternaBench riboswitch data.

For this data set, the system named is MS2 coat protein. The data set is described as follows: apparent Kd, MS2 coat protein; higher = weaker binding; RNA-MaP array; FMN 200 µM where present. Put shortly: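 Each design was made on Illumina sequencing-chip clusters by stalled E. coli RNA polymerase and titrated with SNAP-549-labelled MS2 coat protein from 0.7 or 1.5 nM, doubling to 3 µM, in the absence and then the presence of constant ligand. The buffer was 100 mM Tris-HCl pH 7.5, 80 mM KCl, 4 mM MgCl2, BSA, DTT, yeast tRNA and Tween-20. The apparent Kd is the median of filtered per-cluster fits of binding curves, with green signal normalised to red-channel RNA signal and control-cluster median Fmax.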

The mark [1] stands for this setting: designed as: ON switch for flavin mononucleotide, no ligand.
The mark [2] stands for this setting: ligand present: flavin mononucleotide, designed as: ON switch for flavin mononucleotide.
[3] abbreviates: designed as: OFF switch for flavin mononucleotide, no ligand.
Setting [4] is: ligand present: flavin mononucleotide, designed as: OFF switch for flavin mononucleotide.

Take “AGUUACAUACUCAACAUGAGGAUCACCCAUGUACUCUCUUGUAAGGAUAUACAUUCGUAUUGAUAGUAGAAGGUACUAAUUAUG”: the apparent Kd (in general, the concentration giving half-maximal binding under the conditions of the assay) by setting is: under setting [1], 50.9 nM; under setting [2], 51.5 nM.
On to “GCUGGACGAGGAUAUACAUAACGUGCUUCGGCACGAGAUCUACAUGAGGAUCACCCAUGUAGAAGGUGUCCAGC”, for which the “apparent Kd” value is, setting by setting: under setting [3], 13.7 nM; under setting [4], 16.2 nM.
Take “AACCAGUUGGUAGGAUAUGGUGCAGUGCCCGUACCAGAAGGACCAACAUGAGGAUCACCCAUGUUGGAAAGUCAACAUUAAUGA”: the “apparent Kd” value under setting [3] amounted to 6.32 nM and the “apparent Kd” value under setting [4] amounted to 11.8 nM.
Regarding “ACCUCACAUGAGGAUCACCCAUGUUAGGAUAUCUCGACACUCCGCGGGCGGUAGCGUCAGAGAAGGAACGUGCU”, the “apparent Kd” value runs as follows: under setting [3], 29.1 nM; under setting [4], 24.9 nM.
As for “AGGCGAGUAGGAUAUGCGUUUUUACGGGAAAGCUGGAUGAUACAUGAGGAUCACCCAUGUAGAAGGGCUCUGAA”, the “apparent Kd” value by setting is: under setting [3], 20.6 nM; under setting [4], 16 nM.
Take “AGCAGACGAGGAUAUAGAUUUGUUAACAUGAGGAUCACCCAUGUGAUCGAUUAAUCAUAUUUAGAAGGUGUCUGCU”: the “apparent Kd” value was 37.7 nM under setting [3] and 154 nM under setting [4].
In the same order, the values of “CGUGAACGGACGCACUGUUUCCACAUGAGGAUCACCCAUGUGAAGGAUAUGACUGGCGCCACUUGUUAGAAGGUCACUGGGCGA” are 39.8 nM and 71.1 nM.
Consider “UCCGCGCGCGUAGGAUAUACAUGAGGAUCACCCAUGUACCCAGAUGGCUUCCUGAAUCUUGCAAUGUAGAAGGACGCCCGUGGG”, for which the “apparent Kd” value is, setting by setting: under setting [3], 37.9 nM; under setting [4], 42.5 nM.
In the case of “UUUUAACAUGAGGAUCACCCAUGUGAGGAUAUCGAAAUUUAUAUUUAUAUUAAUAUUACGAGAAGGCACAUUUU”, the “apparent Kd” value reads like this: under setting [3], 85.5 nM; under setting [4], 118 nM.
In the case of “AAGAGCGAUUCUCCCUUCCUACAUGAGGAUCACCCAUGUACGAGAAGGCGCCGUUUAUACAACGGUGAGGAUAUCGUGCGUUAC”, the “apparent Kd” value under setting [3] was 4.49 nM and the “apparent Kd” value under setting [4] is 4.7 nM.
In the case of “UUGCCUCAGAACAUGAGGAUCACCCAUGUGCUGCGGGCAACGUAGGAUAUGAUGGCGUGACGCCAUCAGAAGGAUGAUGGUACC”, the “apparent Kd” value under setting [1] came out at 5.92 nM and the “apparent Kd” value under setting [2] turned out to be 6.15 nM.
“UGAGCCUCGUGAGGAUAUACAUGAGGAUCACCCAUGUAAUAGGAUGAACGGAGGAAACUCCGAAUGUAGAAGGCACGAGGCUCA”: the “apparent Kd” value was 77.7 nM under setting [3] and 664 nM under setting [4].
As for “ACAUGAGGAUCACCCAUGUAGAAUGAAGAAGGUAGAUAAUUGUGUUUCACCCAUGUACAUAAAUCUAAGGAUAUUCUAAUAAUU”, the “apparent Kd” value is 12.3 nM under setting [1] and 7.35 nM under setting [2].
Turning to “GCGUUGAACGAGAAGGCCAAUACAUGAGGAUCACCCAUGUUAAGUUGUUUUGGAGGAUAUCGAACGCAUUCAAUAUUGCAACGC”, the “apparent Kd” value under setting [3] came out at 6.65 nM and the “apparent Kd” value under setting [4] came out at 5.84 nM.
Turning to “UCACUCAAGUUAGGAUAUGGAUCGGAAAACGAUCCAGAAGGAACAUGGGAACAUGAGGAUCACCCAUGUUCCAGAAACGAGUGA”, the “apparent Kd” value came out at 413 nM under setting [1] and 155 nM under setting [2].
Taken in the same sequence, the figures for “GAAGCACGCACAGGAUAUCCGGCGGCGCUCGUCGGAGAAGGGUGACAUGAGGAUCACCCAUGUACGUGCAACUCAGUUUGAGAG” were 21.5 nM and 13.9 nM.
On to “AAUUGACCUGUCAGGAUAUAGAGGGAGACUUACAUCUAGAAGGGACAUGAGGAUCACCCAUGUCAGUUGAGACA”, for which the “apparent Kd” value is, setting by setting: under setting [3], 19.8 nM; under setting [4], 22.6 nM.
“UGGUACUAGGGAGGAUAUGGGAAGAUACAUGAGGAUCACCCAUGUUUAAGAAUGCCGAGAGGCAACUAGAAGGGCCUAGUACCU”: the “apparent Kd” value is 804 nM under setting [1] and 280 nM under setting [2].
With “CGGCUCGGAGAGGAUAUGCAGGCCAACGGCACUGCAGAAGGUUCAACAUGAGGAUCACCCAUGUGAUUUCAACU”, the “apparent Kd” value runs as follows: under setting [3], 23.6 nM; under setting [4], 33.5 nM.
As to “CACAAGAAAGUCGAAGGUUGAAGUAGAAGGUCUACAACAUGACAUGAGGAUCACCCAUGUGCUAAGAAGGAUAUGCUUUAAUCG”, the “apparent Kd” value came to 8.71 nM under setting [3] and 7.12 nM under setting [4].
As to “AGUUAUUCAGGAUAUGGUGUGUUAUACAUGAGGAUCACCCAUGUGGGUCCUGGUUAGGCCUCAGAAGGGAAUGUUA”, the “apparent Kd” value by setting is: under setting [3], 703 nM; under setting [4], 534 nM.
“AGAAGAACAUGAGGAUCACCCAUGUUCCUGCUGCUCCACAGACAGGAUAUGGGUGUCGUCGACAAUCAGAAGGGUUCGCGGAGC”: the “apparent Kd” value under setting [1] came to 34.9 nM and the “apparent Kd” value under setting [2] was 27.5 nM.
Regarding “AAUUAUUUUUGAGGAUAUUGUGGUGAAACACCACAAGAAGGCAAGAUACACAUGAGGAUCACCCAUGUGAGCCUGAUGCUUAUG”, the “apparent Kd” value runs as follows: under setting [3], 17.1 nM; under setting [4], 21.3 nM.
Turning to “CGCUAAUAAUUAAUAUUAAUUGUACAGGAUAUGUUACAUGAGGAUCACCCAUGUAUUGGGUUUAAACAGAAGGGUAUAUUAGCG”, the “apparent Kd” value by setting is: under setting [3], 191 nM; under setting [4], 81.4 nM.
Regarding “GCCAAUGUGGAGGAUAUCGACUUCGAAAGAAGUCGAGAAGGCCACACAUGAGGAUCACCCAUGUGAUGCCUGGC”, the “apparent Kd” value reads like this: under setting [3], 199 nM; under setting [4], 231 nM.
For “CUCAUGUGAGGAUAUUCGGGCGGGCUCGUUUGGGUUUGUUUGGAGAAGGUACAUGAGGAUCACCCAUGUGCUGG”, the “apparent Kd” value was 218 nM under setting [3] and 77.8 nM under setting [4].
Taken in the same sequence, the figures for “GGAUAGGACAGAGGAUAUACUUGCUAGAGAUACUAGCAAAAUUUCCUCACAUGAGGAUCACCCAUGUAGAAGGCUGUCCUAUCG” were 6.95 nM and 54.5 nM.
In the same order, the values of “GGAUGACAAAGUCAUCCAAUACGAACAUGAGGAUCACCCAUGUAGGAUAUGCUACUCAAAGAGUAGCAGAAGGACAUGUGCCUU” are 33.8 nM and 252 nM.
Regarding “GCCAGAGCAGGAUAUUCAAUAUCACACAUGAGGAUCACCCAUGUCUAUCGAAAGAUAGAGGGAGAAGGGCUCUGGC”, the “apparent Kd” value under setting [3] is 64.3 nM and the “apparent Kd” value under setting [4] came out at 18.3 nM.
As to “GGAUAGGACAGAGGAUAUACGUGCUAGAGAUACUAGCAAAAUUUCCUCACAUGAGGAUCACCCAUGUAGAAGGCUGUCCAAUCG”, the “apparent Kd” value reads like this: under setting [3], 13.8 nM; under setting [4], 429 nM.
In the same order, the values of “UGGCUACAUGAGGAUCACCCAUGUCAGGAUAUGCCGUUAAAUUAACAUCAACGUACGGGUAGAAGGGACUGCGU” are 24.3 nM and 23 nM.
As for “ACAUGAGGAUCUCCCAUGUAAAAUUAGGAUAUAUGACUGCACAUGAGGAUCACCCAUGUUCUACCGUAGAAGGGAUAAAUAAUU”, the “apparent Kd” value by setting is: under setting [1], 516 nM; under setting [2], 427 nM.
As to “CCGGCUUAGUAGGAUAUAGGAGUCGAUAGACACCUAGAAGGACUAACAUGAGGAUCACCCAUGUGUCCUACCGG”, the “apparent Kd” value is, setting by setting: under setting [3], 14.3 nM; under setting [4], 29.3 nM.
Regarding “ACCUUACAUGAGGAUCACCCAUGUUAGGAUAUCUCGCCUGCGCUAACAAAGCGCAGGCAGAGAAGGGACGCGGG”, the “apparent Kd” value by setting is: under setting [3], 28.5 nM; under setting [4], 31.8 nM.
On to “GGAUAUAUACAGGAGGAUAUGAGAACAAAGACAUGAGGAUCACCCAUGUACAAAAGGUGGAACAAUCAGAAGGUCUAAACAACAAA”, for which the “apparent Kd” value was determined as 78.3 nM under setting [1] and 69 nM under setting [2].
“GUAGCUACAAUUAUACAUGAGGAUCACCCAUGUUACAUGGGUAAGGAUAUUGAGGUUAUUAUUGUCAAGAAGGUACUAUGCUAC”: the “apparent Kd” value turned out to be 505 nM under setting [1] and 71.6 nM under setting [2].
